Screening data from PubChem BioAssay.
Shown are actives, neighbours in structure and some others; about 1.4% of the full set was active somewhere.
CRFR2-BP antag = CRF-BP/CRF-R2 complex antagonism; inhibition, % at 11.8 µM; AID 588475; HEK293 CRF-R2/CRF-BP, CRF-induced calcium fluorescence; 0.59% of 350,000 active;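 active means inhibition of the ligand-induced calcium signal above about 50% at the single tested concentration, limit read from the data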
RTF Ca sens act = increases calcium sensitivity of human cardiac regulated thin filaments; P19429+P45379; IANBD-labeled TnC RTF fluorescence at EC20 calcium; 0% EC20 calcium, 100% full calcium; activation, % at 7.2 µM; 0.24% of 340,000 active;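 active means activation above the mean over all tested compounds plus 3 SD, cut at about 30% in these data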;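 further: rise in fluorescence read as greater calcium sensitivity of cardiac thin filaments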
DDE Tn7 FP inh = DD(E)-Tn7 binding inhibition, primary FP screen. 0.13% of 370,000 active. inhibition, % at 8.3 µM. P02675. FP displacement of FITC-Tn7 peptide from fibrin DD(E); 0% = median of compound wells per plate;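 active means inhibition above the mean of compounds falling within the control limits plus 3 SD of them, cut at about 14% in these data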;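 further: 0% = plate median of compound wells and 100% = 10 µM Aha-Tn7 peptide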
Target sequence (P02675 whole entry, looked up): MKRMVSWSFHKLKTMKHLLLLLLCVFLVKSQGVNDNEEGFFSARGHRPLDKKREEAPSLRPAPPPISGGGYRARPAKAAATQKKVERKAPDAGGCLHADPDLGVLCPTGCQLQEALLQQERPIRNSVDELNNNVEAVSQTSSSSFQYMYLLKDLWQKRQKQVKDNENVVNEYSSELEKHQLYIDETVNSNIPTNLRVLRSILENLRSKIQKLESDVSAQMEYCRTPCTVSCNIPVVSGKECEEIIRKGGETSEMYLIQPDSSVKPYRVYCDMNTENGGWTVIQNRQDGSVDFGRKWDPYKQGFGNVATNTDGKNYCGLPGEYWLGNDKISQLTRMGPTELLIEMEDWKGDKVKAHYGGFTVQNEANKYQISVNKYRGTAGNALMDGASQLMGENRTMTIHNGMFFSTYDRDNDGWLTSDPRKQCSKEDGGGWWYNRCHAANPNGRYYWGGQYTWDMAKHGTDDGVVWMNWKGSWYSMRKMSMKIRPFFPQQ
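Assay system: human fibrin DD(E). Input: DD(E) 2 µM final. Medium: Tris buffer with calcium and detergent, pH 7.8. Compound dosing: single point at 8.3 µM. Timing: 10 min plus 3 h, room temperature. Technique: fluorescence polarization of the labelled Tn7 tracer. Read-out: percent inhibition. Replicates: singlicate testing.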
Tn6 DDE FP = DD(E)-Tn6 binding inhibition, primary FP screen | 0.21% of 370,000 active | Fibrin DD(E) TRITC-Tn6 fluorescence polarization displacement | inhibition, % at 8.3 µM;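 active means inhibition above a per-campaign cutoff: mean of compounds within control limits plus 3 SD, cut at about 15% in these data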;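 further: 0% = median of all compound wells on the plate and 100% = blocking peptide control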
Cardiac RTF inh = cardiac RTF calcium desensitization | P19429+P45379 | inhibition, % at 7.15 µM | IANBD-labeled cardiac RTF, Ca2+ fluorescence | 0.12% of 340,000 active | AID 493244;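 active means inhibition above the mean inhibition of all tested compounds plus 3 SD, cut at about 17% in these data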;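 further: assay run at fixed EC70 calcium of 1.6 mM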
CRFBP-R2 agonist = agonists of human CRF-binding protein/CRF-R2 receptor complex. activation, % at 13.2 µM. AID 588473. 0.46% of 350,000 active. HEK293 CRF-R2/CRF-BP, calcium dye fluorescence (FLIPR); percent of saturating CRF peptide response;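 active means activation of at least 50%, plus an integration ratio under a set limit after plate pattern correction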;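 further: plate controls were neutral control wells without compound for no effect and CRF at EC100 for full effect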
RTF inh confirm = cardiac RTF calcium sensitivity inhibition, confirmation | 8% of 360 active | shares compounds with Cardiac RTF inh | reconstituted cardiac thin filaments, calcium sensitivity fluorescence | inhibition, % at 7.15 µM; in the data active means inhibition above about 18%
Tn7 DDE conf = confirmation of inhibitors of Tn7 binding to human fibrin DD(E). AID 720628. shares compounds with DDE Tn7 FP inh. inhibition, % at 8.3 µM. 5% of 460 active. FP displacement of TRITC-Tn7 peptide from DD(E); 0% set at plate's compound-well median;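 active means inhibition above the campaign cutoff, the mean of compounds within control limits plus 3 SD, cut at about 14% in these data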;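 further: 100% = median FP of high control wells holding Aha-Tn7 inhibitor peptide; displacers lower polarization since freed probe rises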
DDE Tn7 FP ctr = counter-screen hit for Tn7 peptide-fibrin DD(E) binding disruption; TRITC-Tn7 probe displacement, fluorescence polarization; AID 720633; inhibition, % at 8.3 µM; shares compounds with DDE Tn7 FP inh; 3% of 460 active;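 active means inhibition above the cutoff, the mean of compounds lying between the control bounds plus 3 SD of those compounds, cut at about 17% in these data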;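 further: 0% = median of compound sample wells and 100% = excess unlabeled Aha-Tn7 peptide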
An asterisk follows results filed as active; i = inactive; . = no result given.

SMILES	CRFR2-BP antag	RTF Ca sens act	DDE Tn7 FP inh	Tn6 DDE FP	Cardiac RTF inh	CRFBP-R2 agonist	Tn7 DDE conf	DDE Tn7 FP ctr	others
CCc1ccc(C(C)NC(=O)/C(C#N)=C\c2cn[nH]c2-c2ccccc2)cc1 (stereo not given)	-19	-3	14*	5	1	1	12	9
COc1ccc(/C=C/c2cc(C(=O)O)c3ccccc3n2)cc1	11	-2	38*	9	3	3	2	2
CC(=O)CC[C@H]1CC[C@]2(CCCN(S(=O)(=O)c3ccccc3)C2)O1	.	.	-1	-5	.	.	.	.
COc1ccc(/C=C2\N=C(C(C)(C)C)OC2=O)c(OC)c1	9	-2	1	2	-3	1	.	.
COc1cc(/C=C2\SC(=S)N(c3cccnc3)C2=O)ccc1O	-1	-14	3	14	19*	9	.	.	RTF inh confirm=0
CCC(C)N=Cc1c(Nc2ccccc2)nc2c(C)cccn2c1=O (stereo not given)	-3	-1	-11	-4	-3	2	.	.
O=C1CCN2C=Nc3cccc4ccc1c2c34	-334	703*	63*	3	i	598	30*	-8
CC(NC(=O)c1ccco1)c1nc(-c2ccccc2)no1 (stereo not given)	11	-5	6	0	3	-3	.	.
CC(=O)Nc1cc(C(=O)N2CCc3ccccc3C2)ccc1Sc1ccc(C)cc1	5	-2	10	-5	17*	-2	.	.	RTF inh confirm=-4
COCCCN1C(=O)[C@H](CC(=O)NCc2ccccc2)[C@]2(C(=O)OC)CCCCC=C12	.	.	2	-2	.	.	.	.
Cc1ccccc1C(=O)NCC(C)NC(=O)c1ccccc1C (stereo not given)	4	1	14*	0	-1	0	0	-2
CCCC[C@H]1C2CC(OC(=O)Nc3ccccc3)C(C2)[C@H]2CCCCN21 (stereo not given in full)	.	.	1	-3	.	.	.	.
CCN(C(=O)c1ccccc1)c1ccc([N+](=O)[O-])cc1	-5	0	-4	1	-1	-4	.	.
CCCN1C(=O)c2cccc3c(N4CCCCC4)ccc(c23)C1=O	-241	75*	16*	4	-72	206*	5	3
Cc1[nH]c2c(C)cccc2c(=O)c1CN1CCCCCC1	5	1	16*	4	-5	1	5	4
NS(=O)(=O)c1ccc(CNC(=O)Cc2ccccc2[N+](=O)[O-])cc1	14	2	15*	2	-3	0	0	2
O=C1CSC(c2cccc([N+](=O)[O-])c2)N1c1c(F)cccc1F (stereo not given)	1	3	-7	-1	22*	-2	.	.	RTF inh confirm=-6
Cc1cc(C)c2c(N)c(C(=O)Nc3ccccc3Br)sc2n1	-3	4	3	-1	-2	0	.	.
COc1ccccc1NS(=O)(=O)c1cc(C(=O)NCC(c2ccco2)N(C)C)ccc1C (stereo not given)	-9	5	3	0	-13	-1	.	.
COc1ccc2c(Cl)c(C(=O)N/N=C3\CCCC(=O)C3)sc2c1	-64	41*	32*	1	-80	79*	-7	-10
COc1ccc(-c2nnc(SCc3c(C)noc3C)o2)cc1	-3	0	3	1	18*	-2	.	.	RTF inh confirm=-4
